Columns and labels:
[1] = molecular target: D(2) dopamine receptor (Homo sapiens) (UniProt P14416); assay: Displacement of [3H]-Spiperone from human recombinant dopamine D2S receptor expressed in CHO cells at 10 uM relative to control; assay type: cell-based
[2] = molecular target: Glucocorticoid receptor (Homo sapiens) (UniProt P04150); assay: Displacement of [3H]-Dexamethasone from human recombinant glucocorticoid receptor at 10 uM relative to control
In short: (§1)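 Tested once at 10 μM in a commercial radioligand binding panel of 68 GPCRs, ion channels, kinases and transporters. Activity is given as displacement of each radioligand relative to control.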

[3] = species on record: Rattus norvegicus; assay: Displacement of [3H]-Flunitrazepam from central-type GABAA receptor flunitrazepam binding site in cerebellum-less rat brain homogenate at 10 uM relative to control; assay type: tissue-based; in short: as §1
[4] = molecular target: Histamine H3 receptor (Homo sapiens) (UniProt Q9Y5N1); assay: Displacement of [3H]-N(-)-alpha-Methylhistamine from human recombinant histamine H3 receptor expressed in CHO-K1 cells at 10 uM relative to control; assay type: cell-based; in short: as §1
Chain of Histamine H3 receptor (Homo sapiens) (Q9Y5N1 whole entry): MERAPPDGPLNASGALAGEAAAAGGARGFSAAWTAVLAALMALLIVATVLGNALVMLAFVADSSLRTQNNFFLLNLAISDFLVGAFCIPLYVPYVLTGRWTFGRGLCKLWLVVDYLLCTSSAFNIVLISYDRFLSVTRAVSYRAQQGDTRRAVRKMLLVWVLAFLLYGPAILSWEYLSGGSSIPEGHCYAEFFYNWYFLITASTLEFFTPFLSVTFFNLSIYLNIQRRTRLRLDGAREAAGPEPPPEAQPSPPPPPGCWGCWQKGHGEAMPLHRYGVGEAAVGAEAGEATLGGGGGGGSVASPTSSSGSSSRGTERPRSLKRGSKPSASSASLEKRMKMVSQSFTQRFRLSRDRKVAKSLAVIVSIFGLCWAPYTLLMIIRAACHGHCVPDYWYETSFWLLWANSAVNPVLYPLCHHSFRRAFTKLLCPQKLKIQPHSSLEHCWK

[5] = molecular target: Endothelin-1 receptor (Homo sapiens) (UniProt P25101); assay: Displacement of [125I]-Endothelin-1 from human recombinant ETA receptor expressed in CHO-K1 cells at 10 uM relative to control; assay type: cell-based; in short: as §1
Chain of Endothelin-1 receptor (Homo sapiens) (P25101 whole entry): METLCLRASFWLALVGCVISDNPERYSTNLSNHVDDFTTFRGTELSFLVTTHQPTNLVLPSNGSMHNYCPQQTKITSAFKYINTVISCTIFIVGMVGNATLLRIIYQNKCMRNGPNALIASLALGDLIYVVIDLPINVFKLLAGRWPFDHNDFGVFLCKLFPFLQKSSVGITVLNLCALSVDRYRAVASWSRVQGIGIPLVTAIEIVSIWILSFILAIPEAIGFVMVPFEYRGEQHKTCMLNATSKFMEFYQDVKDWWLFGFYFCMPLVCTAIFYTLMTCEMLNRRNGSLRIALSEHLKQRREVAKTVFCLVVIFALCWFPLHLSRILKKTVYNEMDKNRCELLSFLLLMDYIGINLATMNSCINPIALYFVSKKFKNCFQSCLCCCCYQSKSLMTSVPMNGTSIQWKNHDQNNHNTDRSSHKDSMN

[6] = molecular target: Prostaglandin E2 receptor EP4 subtype (Homo sapiens) (UniProt P35408); assay: Displacement of [3H]-PGE2 from human recombinant prostanoid EP4 receptor expressed in rat Chem-1 cells at 10 uM relative to control; assay type: cell-based
Chain of Prostaglandin E2 receptor EP4 subtype (Homo sapiens) (P35408 whole entry): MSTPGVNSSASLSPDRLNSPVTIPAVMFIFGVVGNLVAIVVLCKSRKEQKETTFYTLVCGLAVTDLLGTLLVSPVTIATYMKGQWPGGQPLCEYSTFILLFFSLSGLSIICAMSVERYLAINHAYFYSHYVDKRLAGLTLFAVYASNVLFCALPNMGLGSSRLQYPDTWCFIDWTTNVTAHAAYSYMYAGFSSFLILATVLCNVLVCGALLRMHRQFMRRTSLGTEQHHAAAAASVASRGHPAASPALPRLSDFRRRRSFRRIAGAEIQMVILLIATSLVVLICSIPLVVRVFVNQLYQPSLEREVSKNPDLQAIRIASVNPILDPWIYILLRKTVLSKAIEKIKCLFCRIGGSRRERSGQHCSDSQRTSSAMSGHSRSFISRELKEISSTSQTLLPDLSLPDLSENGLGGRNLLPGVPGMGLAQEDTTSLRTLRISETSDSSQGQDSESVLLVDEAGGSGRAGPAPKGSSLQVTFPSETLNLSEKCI

[7] = molecular target: Acetylcholine receptor subunit alpha (Homo sapiens) (UniProt P02708); assay: Displacement of [125I]-alpha-Bungarotoxin from nicotinic acetylcholine alpha1 receptor bungarotoxin binding site in human RD cells at 10 uM relative to control; assay type: cell-based; in short: as §1
Chain of Acetylcholine receptor subunit alpha (Homo sapiens) (P02708 whole entry): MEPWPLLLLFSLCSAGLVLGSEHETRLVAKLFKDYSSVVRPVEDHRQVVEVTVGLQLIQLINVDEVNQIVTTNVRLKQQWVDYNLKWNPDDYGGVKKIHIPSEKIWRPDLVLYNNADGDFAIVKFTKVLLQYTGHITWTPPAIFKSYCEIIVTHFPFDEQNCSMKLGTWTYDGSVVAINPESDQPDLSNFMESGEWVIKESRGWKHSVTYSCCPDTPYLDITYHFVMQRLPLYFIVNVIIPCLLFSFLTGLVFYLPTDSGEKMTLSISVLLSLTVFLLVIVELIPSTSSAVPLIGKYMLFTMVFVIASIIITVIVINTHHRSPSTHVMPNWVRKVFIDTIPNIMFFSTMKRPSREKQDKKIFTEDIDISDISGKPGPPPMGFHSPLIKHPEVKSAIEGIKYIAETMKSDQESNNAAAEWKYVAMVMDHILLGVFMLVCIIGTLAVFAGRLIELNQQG

[8] = species on record: Rattus norvegicus; assay: Displacement of [3H]-Muscimol from central-type GABAA receptor muscimol binding site in cerebellum-less rat brain homogenate at 10 uM relative to control; assay type: tissue-based; in short: as §1
[9] = molecular target: Glutamate NMDA receptor (Rattus norvegicus) (UniProt P35439+Q00959+Q00960+Q00961+Q62645+Q8VHN2+Q9R1M7); assay: Displacement of [3H]-CGP-39653 from NMDA receptor agonist binding site in rat cerebral cortex at 10 uM relative to control; assay type: tissue-based; in short: as §1
[10] = molecular target: Substance-P receptor (Homo sapiens) (UniProt P25103); assay: Displacement of [3H]-Substance P from human recombinant tachykinin NK1 receptor expressed in CHO cells at 10 uM relative to control; assay type: cell-based
Chain of Substance-P receptor (Homo sapiens) (P25103 whole entry): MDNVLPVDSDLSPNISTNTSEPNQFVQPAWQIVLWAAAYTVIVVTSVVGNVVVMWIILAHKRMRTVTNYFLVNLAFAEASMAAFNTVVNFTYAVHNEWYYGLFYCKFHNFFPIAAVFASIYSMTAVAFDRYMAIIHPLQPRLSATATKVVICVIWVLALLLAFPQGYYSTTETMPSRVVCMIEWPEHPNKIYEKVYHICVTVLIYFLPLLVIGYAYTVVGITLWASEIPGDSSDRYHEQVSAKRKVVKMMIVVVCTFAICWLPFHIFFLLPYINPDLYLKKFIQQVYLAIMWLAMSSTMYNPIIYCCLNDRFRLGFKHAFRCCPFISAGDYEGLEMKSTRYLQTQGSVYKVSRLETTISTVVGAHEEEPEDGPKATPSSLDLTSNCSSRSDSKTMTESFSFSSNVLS

[11] = molecular target: Alpha-1D adrenergic receptor (Homo sapiens) (UniProt P25100); assay: Displacement of [3H]-Prazosin from human recombinant adrenergic alpha1D receptor expressed in HEK293 cells at 10 uM relative to control; assay type: cell-based
Chain of Alpha-1D adrenergic receptor (Homo sapiens) (P25100 whole entry): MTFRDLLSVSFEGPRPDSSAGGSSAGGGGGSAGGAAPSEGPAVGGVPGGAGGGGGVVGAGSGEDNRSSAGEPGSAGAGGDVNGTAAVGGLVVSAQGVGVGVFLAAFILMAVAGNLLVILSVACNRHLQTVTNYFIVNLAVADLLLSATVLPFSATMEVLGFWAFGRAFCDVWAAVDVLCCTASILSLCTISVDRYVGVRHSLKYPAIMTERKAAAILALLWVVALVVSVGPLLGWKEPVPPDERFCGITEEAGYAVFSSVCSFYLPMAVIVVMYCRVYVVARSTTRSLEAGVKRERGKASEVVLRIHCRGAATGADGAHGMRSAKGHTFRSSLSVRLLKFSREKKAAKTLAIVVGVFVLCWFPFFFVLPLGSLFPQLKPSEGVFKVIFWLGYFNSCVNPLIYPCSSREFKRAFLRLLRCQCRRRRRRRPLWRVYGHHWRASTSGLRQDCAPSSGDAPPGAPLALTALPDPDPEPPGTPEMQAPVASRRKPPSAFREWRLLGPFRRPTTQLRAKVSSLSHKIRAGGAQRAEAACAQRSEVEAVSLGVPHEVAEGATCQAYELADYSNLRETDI

[12] = Ratio of drug level in brain to plasma in CD-1 mouse at 10 mg/kg, ip by LC-MS/MS analysis; assay type: ADME, organism-based; design: dose 10 mg/kg, route intraperitoneal; settings: brain and plasma, read-out: BPR
[13] = species on record: Mesocricetus auratus; assay: Displacement of [3H]-Glyburide from ATP-sensitive potassium channel in hamster pancreatic HIT-T15 beta cells at 10 uM relative to control; in short: as §1
[14] = species on record: Rattus norvegicus; assay: Displacement of [3H]-GABA from GABA transporter in rat cerebral cortex at 10 uM relative to control; assay type: tissue-based; in short: as §1
[15] = species on record: Mus musculus; assay: Displacement of [3H]-PDBu from phorbol ester receptor in mouse brain at 10 uM relative to control; assay type: tissue-based; in short: as §1
[16] = molecular target: 5-hydroxytryptamine receptor 2B (Homo sapiens) (UniProt P41595); assay: Displacement of [3H]-Lysergic acid diethylamide from human recombinant 5-HT2B receptor expressed in CHO-K1 cells at 10 uM relative to control; assay type: cell-based; in short: as §1
Chain of 5-hydroxytryptamine receptor 2B (Homo sapiens) (P41595 whole entry): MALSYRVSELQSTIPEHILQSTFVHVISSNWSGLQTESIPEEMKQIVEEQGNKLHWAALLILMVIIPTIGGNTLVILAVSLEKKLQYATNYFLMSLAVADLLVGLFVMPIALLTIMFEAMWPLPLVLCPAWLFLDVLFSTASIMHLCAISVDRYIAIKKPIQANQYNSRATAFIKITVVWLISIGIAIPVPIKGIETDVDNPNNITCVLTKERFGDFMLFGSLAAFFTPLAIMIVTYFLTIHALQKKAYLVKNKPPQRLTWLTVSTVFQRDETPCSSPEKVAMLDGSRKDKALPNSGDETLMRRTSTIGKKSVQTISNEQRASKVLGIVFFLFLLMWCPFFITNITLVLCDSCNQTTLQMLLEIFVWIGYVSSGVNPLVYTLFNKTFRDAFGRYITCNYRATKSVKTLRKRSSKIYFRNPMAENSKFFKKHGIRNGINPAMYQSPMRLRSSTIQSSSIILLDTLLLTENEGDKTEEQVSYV

[17] = molecular target: Beta-1 adrenergic receptor (Homo sapiens) (UniProt P08588); assay: Displacement of [125I]-Cyanopindolol from human recombinant adrenergic beta1 receptor expressed in CHO-K1 cells at 10 uM relative to control; assay type: cell-based; in short: as §1
[18] = molecular target: Histamine H1 receptor (Homo sapiens) (UniProt P35367); assay: Displacement of [3H]-Pyrilamine from human recombinant histamine H1 receptor expressed in CHO-K1 cells at 10 uM relative to control; assay type: cell-based
Chain of Histamine H1 receptor (Homo sapiens) (P35367 whole entry): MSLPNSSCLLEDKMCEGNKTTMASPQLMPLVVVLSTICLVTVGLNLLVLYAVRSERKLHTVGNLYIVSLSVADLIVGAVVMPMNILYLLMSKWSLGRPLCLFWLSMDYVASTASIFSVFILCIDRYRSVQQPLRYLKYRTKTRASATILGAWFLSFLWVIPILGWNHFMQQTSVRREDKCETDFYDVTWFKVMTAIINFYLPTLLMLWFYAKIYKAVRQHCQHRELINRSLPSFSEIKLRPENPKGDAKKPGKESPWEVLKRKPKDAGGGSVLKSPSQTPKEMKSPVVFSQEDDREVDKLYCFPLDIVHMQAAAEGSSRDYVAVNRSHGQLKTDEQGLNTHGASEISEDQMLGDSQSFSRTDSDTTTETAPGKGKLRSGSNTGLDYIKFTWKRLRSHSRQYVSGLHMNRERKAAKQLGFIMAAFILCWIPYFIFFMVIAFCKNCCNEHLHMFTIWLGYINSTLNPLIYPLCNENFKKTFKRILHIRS

Chain of Glucocorticoid receptor (Homo sapiens) (P04150 whole entry): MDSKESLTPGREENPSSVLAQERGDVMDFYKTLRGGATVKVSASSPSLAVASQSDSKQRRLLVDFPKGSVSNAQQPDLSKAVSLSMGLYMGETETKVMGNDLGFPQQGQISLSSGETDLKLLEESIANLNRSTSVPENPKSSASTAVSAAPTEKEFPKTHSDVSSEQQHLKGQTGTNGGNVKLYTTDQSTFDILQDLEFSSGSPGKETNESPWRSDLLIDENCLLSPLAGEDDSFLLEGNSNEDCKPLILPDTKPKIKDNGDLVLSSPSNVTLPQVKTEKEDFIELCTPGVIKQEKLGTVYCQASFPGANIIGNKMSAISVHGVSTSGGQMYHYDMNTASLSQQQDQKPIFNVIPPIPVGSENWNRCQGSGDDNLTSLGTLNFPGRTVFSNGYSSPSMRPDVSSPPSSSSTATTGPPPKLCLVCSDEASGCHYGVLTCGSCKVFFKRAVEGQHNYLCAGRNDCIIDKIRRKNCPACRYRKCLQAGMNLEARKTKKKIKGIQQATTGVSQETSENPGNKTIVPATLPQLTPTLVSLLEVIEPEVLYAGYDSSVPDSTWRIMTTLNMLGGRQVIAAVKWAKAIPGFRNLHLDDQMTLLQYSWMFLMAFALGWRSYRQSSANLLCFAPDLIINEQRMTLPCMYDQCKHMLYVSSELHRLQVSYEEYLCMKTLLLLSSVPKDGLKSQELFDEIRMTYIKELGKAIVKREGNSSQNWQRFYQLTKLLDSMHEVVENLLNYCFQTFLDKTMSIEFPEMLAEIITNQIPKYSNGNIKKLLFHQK
Chain of D(2) dopamine receptor (Homo sapiens) (P14416 whole entry): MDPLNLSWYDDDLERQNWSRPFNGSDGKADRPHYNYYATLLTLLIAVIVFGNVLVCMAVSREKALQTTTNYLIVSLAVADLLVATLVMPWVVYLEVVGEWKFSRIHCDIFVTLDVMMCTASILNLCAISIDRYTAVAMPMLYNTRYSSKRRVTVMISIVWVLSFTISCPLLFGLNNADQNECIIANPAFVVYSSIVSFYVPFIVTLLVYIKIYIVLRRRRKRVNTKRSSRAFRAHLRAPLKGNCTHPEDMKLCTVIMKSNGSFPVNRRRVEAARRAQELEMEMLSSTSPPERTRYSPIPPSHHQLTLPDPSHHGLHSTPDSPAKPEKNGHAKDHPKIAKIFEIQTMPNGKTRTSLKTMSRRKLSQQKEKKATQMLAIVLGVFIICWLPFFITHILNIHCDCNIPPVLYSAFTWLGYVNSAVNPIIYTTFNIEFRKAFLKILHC

With `Cc1csc(NC(=O)c2cc(F)cc(Oc3cncnc3)c2)n1` as the compound, how does the inhibition [1] read?
The inhibition was over 35%.

What about the inhibition [2] of the same compound?
The inhibition was over 35%.

And the inhibition [3]?
Its inhibition is over 35%.

And the inhibition [4]?
Its inhibition is over 35%.

What about the inhibition [5] of the same compound?
Its inhibition is over 35%.

What about the inhibition [6] of the same compound?
Its inhibition is over 35%.

What about the inhibition [7] of the same compound?
The inhibition was over 35%.

What about the inhibition [8] of the same compound?
Its inhibition is over 35%.

And the inhibition [9]?
The inhibition was over 35%.

What about the inhibition [10] of the same compound?
The inhibition was over 35%.

And the inhibition [11]?
Its inhibition is over 35%.

And the Kp [12]?
Its Kp is 0.99.

What about the inhibition [13] of the same compound?
The inhibition was over 35%.

And the inhibition [14]?
Its inhibition is over 35%.

What about the inhibition [15] of the same compound?
Its inhibition is over 35%.

And the inhibition [16]?
The inhibition was over 35%.

What about the inhibition [17] of the same compound?
The inhibition was over 35%.

What about the inhibition [18] of the same compound?
Its inhibition is over 35%.

Reference: ChEMBL document CHEMBL2439973, “Discovery of VU0409106: A negative allosteric modulator of mGlu5 with activity in a mouse model of anxiety” (Bioorg Med Chem Lett, 2013)
